Laboratory results as given in ChEMBL document CHEMBL1142338, “Design, synthesis, cytoselective toxicity, structure-activity relationships, and pharmacophore of thiazolidinone derivatives targeting drug-resistant lung cancer cells” (J Med Chem, 2008).

Legend:
NCI-H460 [1] = test: Anticancer activity against paclitaxel resistant variant human H460 cells; assay type: functional, cell-based
In short: (§1)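 H460 and the paclitaxel-resistant, P-gp-overexpressing H460taxR line were grown in RPMI 1640 with 10% heat-inactivated FCS, penicillin and streptomycin, at 37 C in 5% CO2. Cells were seeded in 96-well plates, dosed next day from DMSO stocks (DMSO <1%, matched DMSO control), and stained with sulforhodamine B at 72 h. IC50 came from four-parameter logistic fits; at least three experiments.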

NCI-H460 [2] = test: Anticancer activity against human H460 cells; assay type: functional, cell-based; in short: as §1
[3] = Anticancer activity against human NHFB cells; assay type: ADME, cell-based
In short: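 Normal human fibroblasts (NHFB) were kept in DMEM with 10% heat-inactivated FCS, penicillin and streptomycin, at 37 C in 5% CO2. They were seeded in 96-well plates and treated next day, with DMSO below 1% and a matched DMSO control. Sulforhodamine B readout was at 72 h, with viability taken relative to control. IC50 came from four-parameter logistic fits; unreached values were recorded as >100 µM because of the solubility/DMSO limit.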

Compound	IC50 (NCI-H460 [1]) [nM]	IC50 (NCI-H460 [2]) [nM]	IC50 [3] [nM]
COc1ccc(/C=C2/S/C(=N/c3ccccc3C)NC2=O)cc1	1700	1780	195000
O=C1N/C(=N\c2ccc(Cl)cc2)S/C1=C/c1ccccc1O	1180	1850	> 100000
CN(C)c1ccc(/C=C2/S/C(=N/c3ccc(Cl)cc3)NC2=O)cc1	2930	2890	> 100000
COc1ccc(N=C2NC(=O)/C(=C\c3ccc(N(C)C)cc3)S2)cc1	1600	2520	> 100000
CC(=O)Nc1ccc(/C=C2/S/C(=N/c3cccc(Cl)c3)NC2=O)cc1	1250	1190	> 100000
CN(C)c1ccc(/C=C2/SC(=Nc3ccc(O)cc3)NC2=O)cc1	1080	1320	> 100000
CN(C)c1ccc(/C=C2/SC(=Nc3ccccc3Cl)NC2=O)cc1	880	730	> 100000

These reach a lower IC50 (NCI-H460 [1]). Values come first.

IC50 (NCI-H460 [1]) [nM]	IC50 (NCI-H460 [2]) [nM]	IC50 [3] [nM]	Compound
820	940	> 100000	Cc1ccc(N=C2NC(=O)/C(=C\c3ccc(N(C)C)cc3)S2)cc1
540	650	> 100000	Cc1ccccc1/N=C1\NC(=O)/C(=C\c2ccc(N(C)C)cc2)S1
210	500	> 100000	CN(C)c1ccc(/C=C2/SC(=Nc3ccccc3)NC2=O)cc1
